Data published in ChEMBL document CHEMBL1158530, “Phosphate ester derivatives of homocamptothecin: synthesis, solution stabilities and antitumor activities” (Bioorg Med Chem, 2010).
Calls of active or inactive are those of the source. The rule behind the calls is not given here.

Assays:
A549 [1] = test: Cytotoxicity against human A549 cells after 72 hrs by MTT assay; format: functional, cell-based; conditions: A549, 72 h
How it was run: (§1)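 A549, MDA-MB-435 and LOVO cells seeded at 6000–10,000 per well. Treated in triplicate with graded drug concentrations for 72 h at 37 °C. Viability read by MTT; IC50 taken from the dose–response curve.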

MDA-MB-435 = test: Cytotoxicity against human MDA-MB-435 cells after 72 hrs by MTT assay; format: functional, cell-based; conditions: MDA-MB-435, 72 h; how it was run: as §1
LoVo = test: Cytotoxicity against human LoVo cells after 72 hrs by MTT assay; format: functional, cell-based; how it was run: as §1
A549 [2] = test: Antitumor activity against human A549 cells xenografted in ip dosed BALB/c mouse assessed as tumor regression; format: functional, organism-based
How it was run: (§2)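 Male BALB/c nude mice (18-20g) implanted subcutaneously in right axilla with A549 cells. Treatment started at day 17 when tumors reached about 100–300 mm³. Single ip injection on day 17, six mice per group, eight controls. Caliper length and width every 4 days, TV = 1/2 × a × b². Sacrificed day 35, tumors removed; growth inhibition relative to placebo controls.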

A549 [3] = test: Antitumor activity against human A549 cells xenografted in BALB/c mouse assessed as inhibition of tumor growth at 50 mg/kg, ip relative to control; format: functional; conditions: route intraperitoneal, read-out: TGI; how it was run: as §2
[4] = Chemical stability assessed as compound remaining at pH 7.4 after 24 hrs by modified HPLC method; format: physicochemical; conditions: buffer, read-out: Stability
How it was run: (§3)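 Drug in DMSO (2 mM, 430 μL) added to 70 μL of aqueous solution preincubated 5 min at 37 °C. Samples held at 37 °C, pH 3.0 or pH 7.4. Percent of initial phosphate-form concentration followed by modified HPLC.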

[5] = Chemical stability assessed as compound remaining at pH 3.0 after 24 hrs by modified HPLC method; format: physicochemical; conditions: buffer, read-out: Stability; how it was run: as §3
Bos taurus [6] = species on record: Bos taurus; test: Inhibition of calf thymus topoisomerase 1-mediated relaxation of Escherichia coli pBR322 plasmid DNA at 1 uM after 15 mins by cleavable complex assay
How it was run: (§4)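 Calf thymus Topo I (0.5 U) with 0.25 μg supercoiled pBR322 in Topo I buffer containing BSA, with or without drug, 37 °C for 15 min. Stopped with 0.5% SDS final. Run on 0.8% agarose gel in TAE, 120 V for 40 min, stained with ethidium bromide, viewed under UV.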

Bos taurus [7] = species on record: Bos taurus; test: Inhibition of calf thymus topoisomerase 1-mediated relaxation of Escherichia coli pBR322 plasmid DNA after 15 mins by cleavable complex assay
How it was run: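 Calf thymus Topo I (0.5 U) incubated with 0.25 μg supercoiled pBR322 DNA in Topo I buffer with 0.1% BSA stock, with or without drug at 1, 10 and 50 μM, 37 °C for 15 min. Stopped with SDS (0.5% final). Products resolved on 0.8% agarose gel in TAE (120 V, 40 min), ethidium bromide stained, imaged under UV.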

A549 [8] = test: Antitumor activity against human A549 cells xenografted in BALB/c mouse assessed as inhibition of tumor growth at 6.25 to 25 mg/kg, ip relative to control; format: functional; conditions: dose mg/kg 6.25-25; route intraperitoneal; how it was run: as §2
Bos taurus [9] = species on record: Bos taurus; test: Inhibition of calf thymus topoisomerase 1-mediated relaxation of Escherichia coli pBR322 plasmid DNA at 100 uM after 15 mins by cleavable complex assay; how it was run: as §4
A549 [10] = test: Antitumor activity against human A549 cells xenografted in BALB/c mouse assessed as inhibition of tumor growth at 25 mg/kg, ip relative to control; format: functional; conditions: route intraperitoneal, read-out: TGI; how it was run: as §2

Compound	IC50 (A549 [1])	IC50 (MDA-MB-435)	IC50 (LoVo)	further results
CCCCCCCCCCCCCCCCOP(=O)(OCCCCCCCCCCCCCCCC)Oc1ccc2nc3c(c(C)c2c1)Cn1c-3cc2c(c1=O)COC(=O)C[C@]2(O)CC	> 100 µM	> 100 µM	> 100 µM	
CCOP(=O)(O)Oc1ccc2nc3c(c(C)c2c1)Cn1c-3cc2c(c1=O)COC(=O)C[C@]2(O)CC	11.4 µM	5.26 µM	7.24 µM	
CCCCCOP(=O)(OCCCCC)Oc1ccc2nc3c(c(C)c2c1)Cn1c-3cc2c(c1=O)COC(=O)C[C@]2(O)CC	2.3 µM	0.72 µM	1.19 µM	Activity (A549 [2]): Dose-dependent effect; inhibition in vivo at 50 mg/kg (A549 [3]): 42%; remaining at 24 h [4]: 91%; remaining at 24 h [5]: 100%
CCOP(=O)(OCC)Oc1ccc2nc3c(c(C)c2c1)Cn1c-3cc2c(c1=O)COC(=O)C[C@]2(O)CC	8.05 µM	0.79 µM	1.26 µM	
CCc1c2c(nc3ccc(OC(=O)N4CCC(N5CCCCC5)CC4)cc13)-c1cc3c(c(=O)n1C2)COC(=O)[C@]3(O)CC [IRINOTECAN]	4.61 µM	1.14 µM	4.99 µM	inhibition in vivo at 50 mg/kg (A549 [3]): 51%
CC[C@@]1(O)C(=O)OCc2c1cc1n(c2=O)Cc2cc3c(CN(C)C)c(O)ccc3nc2-1 [TOPOTECAN]	0.04 µM	< 0.001 µM	0.02 µM	
CC[C@@]1(O)C(=O)OCc2c1cc1n(c2=O)Cc2cc3ccccc3nc2-1				inhibition (Bos taurus [6]): inactive
CC[C@@]1(O)CC(=O)OCc2c1cc1n(c2=O)Cc2c-1nc1ccc(OP(=O)(O)OCc3ccccc3)cc1c2C	29.4 µM	10.8 µM	9.31 µM	
CC[C@@]1(O)CC(=O)OCc2c1cc1n(c2=O)Cc2c-1nc1ccc(OP(=O)(OCC(F)(F)F)OCC(F)(F)F)cc1c2C	15.5 µM	0.22 µM	5.42 µM	
CC[C@@]1(O)CC(=O)OCc2c1cc1n(c2=O)Cc2c-1nc1ccc(O)cc1c2C	0.03 µM	< 0.001 µM	0.01 µM	inhibition (Bos taurus [7]): Dose-dependent effect
CC[C@@]1(O)CC(=O)OCc2c1cc1n(c2=O)Cc2c-1nc1ccc(OP(=O)(OC(C)C)OC(C)C)cc1c2C	11.4 µM	3.4 µM	5.56 µM	
CCCCOP(=O)(OCCCC)Oc1ccc2nc3c(c(C)c2c1)Cn1c-3cc2c(c1=O)COC(=O)C[C@]2(O)CC	2.84 µM	0.51 µM	0.91 µM	Activity (A549 [2]): Dose-dependent effect; TGI (A549 [8]): 25%; inhibition (Bos taurus [9]): Active; inhibition in vivo at 25 mg/kg (A549 [10]): 59%; remaining at 24 h [4]: 95%; remaining at 24 h [5]: 100%
